Screening results as filed in PubChem.
TAAR1 antag: human TAAR1 antagonism. actives 1.5% (n = 360,000). inhibition, % at 3 µM. CHO RD-HGA16 TAAR1, Fluo-8 calcium fluorescence, antagonist. AID 624466;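 active means inhibition above a per-plate cutoff, the mean inhibition of test compounds on that plate plus 3 SD, cut at about 49% in these data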;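 further: 0% = DMSO plus EC80 beta-PEA response and 100% = DMSO alone without agonist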
Target sequence (Q96RJ0 whole entry, looked up): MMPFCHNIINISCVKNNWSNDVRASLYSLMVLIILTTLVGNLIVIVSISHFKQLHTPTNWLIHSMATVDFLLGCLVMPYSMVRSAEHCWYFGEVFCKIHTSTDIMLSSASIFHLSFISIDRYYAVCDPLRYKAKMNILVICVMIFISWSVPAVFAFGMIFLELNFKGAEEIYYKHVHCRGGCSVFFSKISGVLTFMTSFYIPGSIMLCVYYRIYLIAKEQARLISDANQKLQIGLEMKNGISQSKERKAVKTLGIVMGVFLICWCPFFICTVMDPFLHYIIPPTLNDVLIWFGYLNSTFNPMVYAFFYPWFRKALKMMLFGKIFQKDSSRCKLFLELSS
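Test system: RD-HGA16 CHO cells with stable hTAAR1 and Gα16 / Probe or stimulus: EC80 β-phenethylamine stimulus / Times: seeding 17-24 h prior, 75-min 37 °C, 30-min RT dye loading / Detection: Fluo-8 calcium-sensitive fluorescence / Read-out basis: % inhibition scaled between DMSO and EC80 PEA controls / Repeats: singlicate, one well per test compound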
HTR2A ag: mouse HTR2A agonism via beta-arrestin recruitment; P35363; CHO-K1 mHTR2A beta-arrestin complementation, luminescence; percent of 30 µM serotonin response; actives 0.66% (n = 360,000); activation, % at 7.6 µM; AID 624169;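 active means activation above a run cutoff, the mean activation of all tested compounds plus 3 SD, cut at about 14% in these data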;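 further: 0% = plate median of compound wells and 100% = 30 µM serotonin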
MC4R ag barr: human MC4R agonism via beta-arrestin; U2OS MC4R beta-arrestin complementation, luminescence; percent of melanotan II response, DMSO zero; activation, % at 8.9 µM; actives 0.98% (n = 360,000);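 active means activation above a per-plate cutoff, the mean activation of sample wells on that plate plus 3 SD, cut at about 8% in these data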
Target sequence (P32245 whole entry, looked up): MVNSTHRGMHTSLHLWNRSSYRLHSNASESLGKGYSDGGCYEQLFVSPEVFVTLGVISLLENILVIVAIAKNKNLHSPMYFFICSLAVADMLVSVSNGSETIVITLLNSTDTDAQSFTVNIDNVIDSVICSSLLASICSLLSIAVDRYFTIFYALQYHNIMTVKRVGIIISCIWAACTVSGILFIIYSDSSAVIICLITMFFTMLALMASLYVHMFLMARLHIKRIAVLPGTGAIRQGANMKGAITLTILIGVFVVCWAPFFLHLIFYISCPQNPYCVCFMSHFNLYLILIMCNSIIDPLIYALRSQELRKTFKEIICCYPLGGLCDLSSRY
MC4R antag cAMP: blocks human MC4R cAMP signaling | MC4R-expressing cells, MTII-stimulated cAMP, LANCE TR-FRET | inhibition, % at 6.5 µM | actives 0.48% (n = 360,000) | AID 540295;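 active means inhibition above its plate's cutoff, the mean of tested wells on that plate plus 3 SD, cut at about 29% in these data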;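 further: 0% = Melanotan II alone and 100% = Melanotan II plus saturating MCL0020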
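System: U2OS-MC4R stable cell line; Technique: Eu-cAMP/anti-cAMP TR-FRET, emission 671 nm; Repeats: single well per compound; Also added: Melanotan II; Dosing: one concentration, 6.5 µM nominal; Schedule: 30-min compound, 1-h challenge, 1-h detection, room temperature.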
B2AR ag: activates human beta-2 adrenergic receptor causing internalization; actives 0.43% (n = 340,000); Am2.2-beta2AR cells, FAP receptor internalization, flow cytometry; response, % (test concentration not listed);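 active means response above a set limit, near 3 SD of response in nonfluorescent compounds, cut at about 42% in these data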
TAAR1 ag: agonists of human TAAR1; Q96RJ0; CHO RD-HGA16 TAAR1, Fluo-8 calcium fluorescence; vehicle wells 0%, saturating PEA agonist 100%; activation, % at 3 µM; actives 0.99% (n = 360,000);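 active means activation above the mean activation of all test compounds in the run plus 3 SD, cut at about 38% in these data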
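Test system: RD-HGA16 (CHO) cells co-expressing Gα16 and hTAAR1; dosing: one-point dosing at 3 µM (nominal); timing: 17-24 h seeding, 75 min 37 °C dye, 30 min RT; signal: kinetic Fluo-8 calcium fluorescence; read-out basis: % activation relative to PEA EC100 response; controls: DMSO and PEA EC100; replicates: n 1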
The depositor's hits bear a star; . = not tested or not shown. Compounds with a hit are over-represented: about 4.3% of the library has one in this group of screens.

SMILES	TAAR1 antag	HTR2A ag	MC4R ag barr	MC4R antag cAMP	B2AR ag	TAAR1 ag
COC(=O)[C@]12C[C@H](CC(=O)N3CCN(C(=O)C4CC4)CC3)C(=O)N(Cc3ccccc3)C1=C[C@H](C1CCCC1)O[C@@H]2C	-0.4	.	.	.	.	1.9
C=CC[C@H](CC(=O)N[C@H](CO)Cc1ccccc1)C(=O)N[C@@H](COC(=O)[C@H](CC=C)CC(=O)OC(C)(C)C)Cc1c[nH]c2ccccc12	60.3*	-2.9	0.2	6.8	0.8	10.5
Cc1ccc(Cl)cc1N1CCN(CC(=O)Nc2ccc(CN3CCCCC3)cc2)CC1	-2.9	-10.2	-0.6	2.5	37.3	52.3*
O=C(O)C1(Cc2nc3ccccc3[nH]2)CCCC1	-1.4	7.9	-2.0	15.1	5.4	1.2
COc1ccc(C(=O)CCC(=O)N2CCN(c3ccc(C)cc3)C(C)C2)cc1 (configuration not stated)	-48.4	-2.9	-1.6	-4.2	1.2	-2.2
C=CC(=O)NC1CCCCN(C)C1=O (configuration not stated)	-10.8	.	.	.	.	0.8
CCOC(=O)c1c(C)n(CC(O)CN(C)C)c2cc(Br)c(OC)cc12 (configuration not stated)	5.8	-1.3	-3.4	-7.0	-5.6	4.6
CCCNC(=O)c1ccccc1NC(=O)Nc1ccccc1C	-7.0	7.9	3.5	-9.3	-1.9	7.2
CS(=O)(=O)c1nc2c(cc1C#N)CCCC2	-4.6	4.5	-1.6	4.9	-4.3	2.3
COc1ccc(CCN2C(=O)C(Oc3ccccc3C)C2c2ccc3c(c2)OCO3)cc1OC (configuration not stated)	54.7*	0.4	-0.5	5.1	4.1	6.7
O=C(/C=C/C=C/c1ccccc1)CC1(O)C(=O)N(CCc2ccccc2)c2ccccc21 (configuration not stated)	29.4	-1.6	0.0	-4.1	93.1*	8.0
COc1cccc(CN(C)C(=O)c2ccc(N3CCCC3)c([N+](=O)[O-])c2)c1	-18.3	1.1	-3.9	-6.2	-18.1	9.3
O=C(COC(=O)c1cccc2c1C(=O)c1ccccc1C2=O)NC1CCCCC1	49.5*	3.9	1.5	0.9	-7.0	6.7
CN(C)CCCN(C(=O)CCc1ccccc1)c1nc2ccc(F)cc2s1	-10.1	-6.0	-0.9	-2.4	-0.1	2.8
COC(=O)[C@]12C[C@H](CC(=O)NCc3cccc(C(F)(F)F)c3)C(=O)N(Cc3ccc4c(c3)OCO4)C1=C[C@H](C(C)(C)C)O[C@@H]2C	-10.6	.	.	.	.	0.0
S=c1nc(Cc2ccc(Cl)cc2)[nH]c2ccccc12	31.3	3.3	8.9*	-8.4	-3.6	26.2
O=C1[C@H](Cc2ccccc2)NCCCC[C@@H](c2ccc(Cl)cc2)N1Cc1ccc(Cl)cc1	13.8	2.0	2.5	7.5	14.9	41.1*
Cc1ccc(N2C(=O)C3CC(c4ccccc4)=C4C5C=CC(C6C(=O)N(c7ccc(C)cc7)C(=O)C56)C4C3C2=O)cc1 (configuration not stated)	-22.2	-3.1	8.6*	13.5	13.2	2.0
O=C(N/N=C/c1ccc(O)cc1O)NC12CC3CC(CC(C3)C1)C2	0.2	-13.2	-0.3	3.5	44.2*	19.7
COc1cc(/C=N\NC(=O)c2ccc(-c3ccccc3)cc2)ccc1OCC(N)=O	41.5	-3.1	26.0*	3.1	18.1	4.6
COc1ccc(CN(C)C(=O)c2cccc(Oc3ccccc3)c2)c(OC)c1OC	53.8*	-1.1	-1.0	14.8	-2.7	11.1
CC(=O)c1ccccc1C(=O)N1CCCC(C(=O)c2ccc(C(F)(F)F)cc2)C1 (configuration not stated)	-5.3	2.6	-2.9	10.4	-1.6	3.5
O=C(COC(=O)C1CC1)NC(=O)c1ccccc1	-6.1	-1.9	0.5	-2.3	-3.4	2.3
CC(C)(C)NC(=O)NC(=O)COC(=O)c1ccc(OC(F)(F)F)cc1	-23.8	7.9	8.4*	0.8	-0.6	-1.9
Cc1ccc(CN2CC=CCS2(=O)=O)cc1	-9.3	.	.	.	.	0.4
SMILES	TAAR1 antag	HTR2A ag	MC4R ag barr	MC4R antag cAMP	B2AR ag	TAAR1 ag
COc1cccc(C(=O)COc2cccc(NC(=O)c3cccc([N+](=O)[O-])c3)c2)c1	68.4*	2.8	-2.1	9.1	-1.2	17.0
COC(=O)[C@@]12CCCN1[C@H](c1ccc(-c3ccccc3)cc1)[C@@H]1C(=O)N(C)C(=O)[C@@H]12	-0.3	-6.4	-1.9	0.9	2.6	10.5
Cc1cccc(N2C(=O)c3cccc(Oc4ccc(Cl)cc4)c3C2=O)c1	26.0	1.7	-1.1	4.4	-8.1	38.4*
O=C(NC1CCCCC1)C(c1ccco1)N(C(=O)c1csnn1)c1cccc(Cl)c1 (configuration not stated)	-11.7	-6.0	-0.1	5.5	1.2	4.2
CCCc1cc(=O)[nH]c2nnc(SCC(=O)Nc3ccc4c(c3)OCCO4)n12	-18.9	-3.3	3.9	-3.7	1.8	0.2
CC(C)c1nc2oc3c(NCC4CCCO4)ncnc3c2c2c1COC(C)(C)C2 (configuration not stated)	-4.9	0.4	-2.3	6.8	-3.6	13.6
COc1ccc(C2=Nc3ccc(C)cc3C(c3ccccc3)N2CC(=O)NN)cc1 (configuration not stated)	-8.4	-4.6	-2.6	4.9	-3.1	2.2
O=C(c1ccc(S(=O)(=O)Nc2ccccc2)cc1)N1CCC1	9.4	1.7	-1.6	-2.2	0.9	0.3
Cc1ccc(Nc2ccc([N+](=O)[O-])cn2)cc1Cl	54.4*	3.0	1.9	-4.2	-5.5	-0.5
O=C1Nc2ccccc2N=C(c2ccc3c(c2)OCO3)C1N(CCc1ccccc1)C(=O)CSc1ncccn1 (configuration not stated)	35.0	0.0	.	.	.	41.3*
CN(C(=O)c1cccc(NC(=O)Cc2ccc(NC(=O)C3CCN(C(=O)C4CC4)CC3)cc2)c1)C1CCCC1	8.4	2.2	-2.0	10.7	2.7	0.5
Oc1ccccc1/C=N/Nc1nccnc1Cl	-15.4	-3.6	-0.6	4.4	0.5	41.5*
COc1ccc2c(O)c(-c3c(C)cc(C)cc3C)c(=O)[nH]c2c1	-24.9	4.8	1.5	12.3	1.5	0.4
COc1ccccc1-c1cc(C(F)(F)F)nc(S(C)(=O)=O)n1	-8.0	3.6	-2.9	-2.0	58.0*	20.7
Cc1ccc(CCNC(=O)CCS(=O)(=O)c2ccc3c(c2)oc(=O)n3C)cc1	-29.2	3.7	-0.9	-3.2	-18.5	3.3
Cc1cc(C(=O)Cn2ncc(Cl)c(Cl)c2=O)c(C)n1CC(F)(F)F	9.0	10.5	-0.3	17.2	43.4*	1.5
CCCCOc1ccc(C(=O)N/C(=C\c2ccc(OC)cc2)C(=O)OCc2ccco2)cc1	1.8	-2.6	-0.6	5.6	-3.5	7.5
Cc1cccc2sc(N3CCN(C(=O)C4COc5ccccc5O4)CC3)nc12 (configuration not stated)	42.4	5.6	-0.9	6.3	-8.6	49.9*
